Reference: ChEMBL document CHEMBL3259727, “Cathepsin C inhibitors: property optimization and identification of a clinical candidate” (J Med Chem, 2014)
The source made the active and inactive calls. The calls are words filed in the database; no cut-off is given here.

Legend:
[1] = molecular target: Procathepsin L (Homo sapiens, UniProt P07711); assay: Inhibition of Cathepsin L (unknown origin)
[2] = molecular target: T1, Dipeptidyl peptidase 1 (Homo sapiens, UniProt P53634); assay: Inhibition of recombinant human cathepsin C using H-Gly-Arg-AMC as substrate preincubated for 30 mins before substrate addition measured after 60 mins by fluorescence assay
T1 sequence (P53634 25-134 limits assumed): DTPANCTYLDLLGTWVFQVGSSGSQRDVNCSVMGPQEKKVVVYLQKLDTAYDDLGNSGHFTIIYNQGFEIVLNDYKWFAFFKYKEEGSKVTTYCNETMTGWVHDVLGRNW
T1 sequence (P53634 231-394 limits assumed): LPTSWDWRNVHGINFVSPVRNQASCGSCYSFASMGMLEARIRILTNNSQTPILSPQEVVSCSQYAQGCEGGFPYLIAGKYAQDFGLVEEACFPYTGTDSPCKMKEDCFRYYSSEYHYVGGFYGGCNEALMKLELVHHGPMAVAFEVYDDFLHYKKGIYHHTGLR
T1 sequence (P53634 395-463 limits assumed): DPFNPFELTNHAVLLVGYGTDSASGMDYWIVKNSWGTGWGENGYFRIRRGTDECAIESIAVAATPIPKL

[3] = Dissociation constant, pKa of the compound; assay type: physicochemical
[4] = molecular target: Cathepsin B (Homo sapiens, UniProt P07858); assay: Inhibition of Cathepsin B (unknown origin)
[5] = Induction of phospholipid accumulation in rat hepatoma cells; assay type: cell-based
[6] = Lipophilicity, log D of the compound; assay type: physicochemical; details: octanol/water
[7] = molecular target: T2, Cathepsin K (Homo sapiens, UniProt P43235); assay: (§1) Inhibition of Cathepsin K (unknown origin)
T2 sequence (P43235 whole entry): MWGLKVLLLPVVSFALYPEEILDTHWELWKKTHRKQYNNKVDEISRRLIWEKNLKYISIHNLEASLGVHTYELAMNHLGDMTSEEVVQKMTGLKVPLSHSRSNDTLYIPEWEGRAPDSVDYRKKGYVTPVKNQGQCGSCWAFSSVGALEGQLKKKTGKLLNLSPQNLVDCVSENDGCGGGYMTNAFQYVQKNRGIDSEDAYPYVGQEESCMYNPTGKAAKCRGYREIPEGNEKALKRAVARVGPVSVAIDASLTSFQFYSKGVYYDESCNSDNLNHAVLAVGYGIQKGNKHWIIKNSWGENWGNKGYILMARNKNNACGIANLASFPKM

[8] = molecular target: T1, Dipeptidyl peptidase 1; assay: Inhibition of cathepsin C in human THP1 cells assessed as inhibition of H-Gly-Phe-AFC cleavage by fluorescence assay; assay type: cell-based, THP-1
Procedure, shortened: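 Cellular CatC activity in human THP1 cells measured as cleavage of fluorogenic substrate H-Gly-Phe-AFC; pIC50 determined.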

[9] = Intrinsic clearance in rat hepatocytes assessed per million cells; assay type: ADME, cell-based, Hepatocyte; details: read-out: CLH
Procedure, shortened: (§2)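 Intrinsic clearance (Clint) determined in human liver microsome and rat hepatocyte preparations.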

[10] = Intrinsic clearance in human microsomes; assay type: ADME, Microsome; procedure, shortened: as §2
[11] = molecular target: Cathepsin S (Homo sapiens, UniProt P25774); assay: Inhibition of Cathepsin S (unknown origin)
Sequence of Cathepsin S (P25774 whole entry): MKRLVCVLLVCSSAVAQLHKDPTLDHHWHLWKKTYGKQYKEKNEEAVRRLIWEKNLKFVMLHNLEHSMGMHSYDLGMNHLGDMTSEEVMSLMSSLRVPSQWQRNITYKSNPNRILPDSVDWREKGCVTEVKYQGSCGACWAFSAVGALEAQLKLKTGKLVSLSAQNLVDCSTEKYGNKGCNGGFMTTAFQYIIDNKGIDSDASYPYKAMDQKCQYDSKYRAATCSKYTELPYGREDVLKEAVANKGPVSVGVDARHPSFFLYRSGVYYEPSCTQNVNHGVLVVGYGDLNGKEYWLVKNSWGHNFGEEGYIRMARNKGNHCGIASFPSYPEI

[12] = molecular target: Voltage-gated inwardly rectifying potassium channel KCNH2 (Homo sapiens, UniProt Q12809); assay: Inhibition of human ERG by electrophysiology assay
Sequence of Voltage-gated inwardly rectifying potassium channel KCNH2 (Q12809 whole entry): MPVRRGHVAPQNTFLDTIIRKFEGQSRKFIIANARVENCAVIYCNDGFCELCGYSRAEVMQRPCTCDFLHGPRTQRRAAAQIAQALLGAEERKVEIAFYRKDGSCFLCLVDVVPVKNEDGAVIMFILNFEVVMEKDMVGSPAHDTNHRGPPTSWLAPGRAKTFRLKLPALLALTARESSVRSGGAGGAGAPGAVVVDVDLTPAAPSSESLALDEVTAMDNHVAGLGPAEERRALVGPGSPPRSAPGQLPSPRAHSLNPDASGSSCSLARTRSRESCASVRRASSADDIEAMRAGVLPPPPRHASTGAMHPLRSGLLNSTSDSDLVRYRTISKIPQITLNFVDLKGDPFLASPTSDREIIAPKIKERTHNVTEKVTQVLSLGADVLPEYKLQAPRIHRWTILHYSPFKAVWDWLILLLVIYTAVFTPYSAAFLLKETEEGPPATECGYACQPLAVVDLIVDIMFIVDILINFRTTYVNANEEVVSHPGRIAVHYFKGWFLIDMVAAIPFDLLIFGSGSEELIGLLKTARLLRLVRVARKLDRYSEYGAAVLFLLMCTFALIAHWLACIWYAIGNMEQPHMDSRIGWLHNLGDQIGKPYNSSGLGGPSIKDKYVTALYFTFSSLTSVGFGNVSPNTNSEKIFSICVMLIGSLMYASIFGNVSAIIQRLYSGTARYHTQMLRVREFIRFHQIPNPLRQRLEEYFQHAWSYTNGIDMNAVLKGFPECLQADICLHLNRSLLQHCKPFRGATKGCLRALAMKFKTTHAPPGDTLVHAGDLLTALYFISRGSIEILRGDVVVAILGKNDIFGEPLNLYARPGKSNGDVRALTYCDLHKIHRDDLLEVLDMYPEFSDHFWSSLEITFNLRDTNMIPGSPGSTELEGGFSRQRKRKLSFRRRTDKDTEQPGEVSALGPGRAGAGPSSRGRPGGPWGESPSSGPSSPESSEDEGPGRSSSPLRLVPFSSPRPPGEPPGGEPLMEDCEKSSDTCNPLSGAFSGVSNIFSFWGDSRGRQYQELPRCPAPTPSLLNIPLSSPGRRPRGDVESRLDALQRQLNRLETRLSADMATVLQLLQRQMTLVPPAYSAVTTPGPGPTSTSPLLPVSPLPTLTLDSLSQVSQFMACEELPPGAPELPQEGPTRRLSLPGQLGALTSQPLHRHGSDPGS

[13] = tested on: Hepatocyte; assay: Metabolic stability in human hepatocytes assessed per compound oxidation by LC-MS/MS analysis; assay type: ADME, cell-based
[14] = tested on: Plasma; assay: Stability in human plasma; assay type: ADME, cell-free
[15] = tested on: Hepatocyte; assay: Metabolic stability in rat hepatocytes assessed per compound oxidation by LC-MS/MS analysis; assay type: ADME, cell-based
[16] = tested on: Plasma; assay: Stability in rat plasma; assay type: ADME, cell-free
[17] = Bioavailability in mouse; assay type: ADME, organism-based; details: in vivo
[18] = Clearance in rat; assay type: ADME, organism-based; details: in vivo
[19] = Half life in mouse; assay type: ADME, organism-based; details: in vivo
[20] = organism: Rattus norvegicus; assay: Toxicity in rat assessed as liver vacuolation; assay type: organism-based; details: in vivo
[21] = organism: Rattus norvegicus; assay: Toxicity in rat assessed as liver cholangitis; assay type: organism-based; details: in vivo
[22] = Clearance in mouse; assay type: ADME, organism-based; details: in vivo
[23] = Clearance in dog; assay type: ADME, organism-based, Canis lupus familiaris; details: in vivo
[24] = organism: Rattus norvegicus; assay: Toxicity in rat assessed as foci of foaming macrophages in lung; assay type: organism-based
[25] = Half life in rat; assay type: ADME, organism-based; details: in vivo
[26] = Bioavailability in dog; assay type: ADME, organism-based, Canis lupus familiaris; details: in vivo
[27] = Volume of distribution at steady state in dog; assay type: ADME, organism-based, Canis lupus familiaris; details: in vivo, read-out: Vdss
[28] = molecular target: T3, Leukotriene B4 receptor (Homo sapiens, UniProt Q9NPC1+Q15722); assay: Binding affinity to leukotriene B4 receptor (unknown origin) at 10 uM; assay type: protein assay
T3 sequence (Q15722 whole entry, looked up): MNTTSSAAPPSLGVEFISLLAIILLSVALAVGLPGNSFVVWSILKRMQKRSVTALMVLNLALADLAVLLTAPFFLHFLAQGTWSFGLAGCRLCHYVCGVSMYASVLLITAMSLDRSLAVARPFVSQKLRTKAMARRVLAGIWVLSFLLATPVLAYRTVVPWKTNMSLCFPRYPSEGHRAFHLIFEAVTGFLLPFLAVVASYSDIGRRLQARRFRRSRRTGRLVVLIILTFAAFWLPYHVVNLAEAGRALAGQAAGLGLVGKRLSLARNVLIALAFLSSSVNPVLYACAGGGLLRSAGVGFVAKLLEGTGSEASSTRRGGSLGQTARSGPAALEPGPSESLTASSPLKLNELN
T3 sequence (Q9NPC1 whole entry, looked up): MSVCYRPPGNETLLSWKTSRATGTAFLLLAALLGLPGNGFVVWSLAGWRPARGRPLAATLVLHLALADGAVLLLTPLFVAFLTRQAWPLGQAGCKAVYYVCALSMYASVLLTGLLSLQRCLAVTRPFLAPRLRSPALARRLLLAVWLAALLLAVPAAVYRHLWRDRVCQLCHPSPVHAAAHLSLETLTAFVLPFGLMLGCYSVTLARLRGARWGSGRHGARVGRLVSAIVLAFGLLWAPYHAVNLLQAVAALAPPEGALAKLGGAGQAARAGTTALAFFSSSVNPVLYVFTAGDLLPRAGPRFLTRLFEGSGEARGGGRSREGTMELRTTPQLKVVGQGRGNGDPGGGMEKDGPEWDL
Procedure, shortened: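 Screened at 10 μM in a human LTB4 binding assay within a panel of over 170 assays; percent inhibition reported.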

[29] = Volume of distribution at steady state in mouse; assay type: ADME, organism-based; details: in vivo, read-out: Vdss
[30] = Half life in dog; assay type: ADME, organism-based, Canis lupus familiaris; details: in vivo
[31] = organism: Rattus norvegicus; assay: Toxicity in rat assessed as liver hypertrophy; assay type: organism-based; details: in vivo
[32] = Bioavailability in rat; assay type: ADME, organism-based; details: in vivo
[33] = molecular target: T3, Leukotriene B4 receptor; assay: Binding affinity to leukotriene B4 receptor (unknown origin); assay type: protein assay
[34] = Volume of distribution at steady state in rat; assay type: ADME, organism-based; details: in vivo, read-out: Vdss
[35] = molecular target: T4, Cathepsin K (Homo sapiens) (UniProt P43235); assay: as §1
T4 sequence (whole entry): T2 sequence (P43235 whole entry)

[36] = molecular target: T4, Cathepsin K (Homo sapiens); assay: Inhibition of Cathepsin K (unknown origin) at 10 uM

Sequence of Procathepsin L (P07711 whole entry): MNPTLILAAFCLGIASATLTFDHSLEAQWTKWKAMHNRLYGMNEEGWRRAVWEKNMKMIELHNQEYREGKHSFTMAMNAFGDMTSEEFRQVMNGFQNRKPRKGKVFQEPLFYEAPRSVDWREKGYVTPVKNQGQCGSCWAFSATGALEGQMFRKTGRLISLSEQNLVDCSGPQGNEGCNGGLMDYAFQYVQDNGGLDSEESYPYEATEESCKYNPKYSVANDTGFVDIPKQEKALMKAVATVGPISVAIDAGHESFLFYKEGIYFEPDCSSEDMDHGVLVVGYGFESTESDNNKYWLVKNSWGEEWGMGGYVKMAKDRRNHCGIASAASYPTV

Compound	IC50 [1]	IC50 [2]	pKa [3]	IC50 [4]	EC50 [5]	logD [6]	IC50 [7]	IC50 [8]	hepatocyte CLint [9]	microsomal CLint [10]	IC50 [11]	IC50 [12]	also measured
N#Cc1ccc(-c2ccc(C[C@@H](C#N)NC(=O)[C@@H]3C[C@@H](O)CCN3)cc2)cc1	> 10000 nM	5.01 nM	7.6	> 10000 nM	75000 nM	1.4	6310 nM	12.6 nM	4 µL/min/1e6 cells	< 3 µL/min/mg	> 10000 nM	> 33000 nM	
N#C[C@H](Cc1ccc(-c2ccccc2)cc1)NC(=O)[C@@H]1CCCCN1								158 nM	> 150 µL/min/1e6 cells				Stability [13]: Unstable; Stability [14]: Stable; Stability [15]: Unstable; Stability [16]: Stable
N#Cc1ccc(-c2ccc(C[C@@H](C#N)NC(=O)C3(N)CCOCC3)cc2)cc1	> 10000 nM		5.8	> 10000 nM	> 100000 nM	1.9	> 10000 nM		2.9 µL/min/1e6 cells	3.6 µL/min/mg	> 10000 nM	26000 nM	bioavailability [17]: 95%; clearance [18]: 9 mL/min/kg; half-life [19]: 2 h; Activity [20]: Non-toxic; Activity [21]: Non-toxic; clearance [22]: 9 mL/min/kg; clearance [23]: 2 mL/min/kg; Activity [24]: Non-toxic; half-life [25]: 3.5 h; bioavailability [26]: 72%; Vd [27]: 1.4 L/kg; inhibition [28]: 69%; Vd [29]: 1.6 L/kg; half-life [30]: 11.6 h; Activity [31]: Non-toxic; bioavailability [32]: 92%; IC50 [33]: 2000 nM; Vd [34]: 1.9 L/kg
CN1Cc2cc(-c3ccc(C[C@@H](C#N)NC(=O)[C@@H]4C[C@@H](O)CCN4)cc3)ccc2C1=O	> 10000 nM	3.98 nM		> 10000 nM	> 120000 nM	0.5	7940 nM	39.8 nM	< 4 µL/min/1e6 cells	< 4 µL/min/mg	> 10000 nM	> 33000 nM	
N#C[C@H](Cc1ccc(-c2ccccc2)cc1)NC(=O)C1(N)CCOCC1		2 nM	5.4			2.3		31.6 nM	> 150 µL/min/1e6 cells	> 150 µL/min/mg		> 33000 nM	inhibition [35]: inactive
N#Cc1ccc(-c2ccc(C[C@@H](C#N)NC(=O)[C@@H]3CCCCN3)cc2)cc1	> 10000 nM	39.8 nM	8.4	> 10000 nM	9000 nM	2.7	1000 nM	10 nM	< 3 µL/min/1e6 cells	< 4 µL/min/mg	> 10000 nM	1400 nM	clearance [18]: 16 mL/min/kg; Activity [20]: Toxic; Activity [21]: Toxic; Activity [24]: Toxic; half-life [25]: 4.5 h; Activity [31]: Toxic; bioavailability [32]: 75%; Vd [34]: 5.6 L/kg
CC[C@H](N)C(=O)N[C@H](C#N)Cc1ccc(-c2ccccc2)cc1		2 nM						63.1 nM					
CN1Cc2ccc(-c3ccc(C[C@@H](C#N)NC(=O)C4(N)CCOCC4)cc3)cc2C1=O			6.3			1.1	7940 nM	50.1 nM	41 µL/min/1e6 cells	< 3 µL/min/mg		> 33000 nM	inhibition [36]: 50%

Further molecules by falling IC50 [8], results first:

IC50 [1]	IC50 [2]	pKa [3]	IC50 [4]	EC50 [5]	logD [6]	IC50 [7]	IC50 [8]	hepatocyte CLint [9]	microsomal CLint [10]	IC50 [11]	Compound	IC50 [12]	also measured
	0.794 nM	6.3			0.8		7.94 nM	< 3 µL/min/1e6 cells	< 3 µL/min/mg		CS(=O)(=O)c1cccc(-c2ccc(C[C@@H](C#N)NC(=O)C3(N)CCOCC3)cc2)c1	> 33000 nM	inhibition [35]: inactive
> 10000 nM	25.1 nM	7.1	> 10000 nM		1	251 nM	7.94 nM	5 µL/min/1e6 cells	< 3 µL/min/mg	> 10000 nM	CN1Cc2cc(-c3ccc(C[C@@H](C#N)NC(=O)[C@@H]4CCCCN4)cc3)ccc2C1=O		
	2.51 nM	7.1			2.9		3.16 nM	15 µL/min/1e6 cells	20 µL/min/mg		N#Cc1ccc(-c2ccc(C[C@@H](C#N)NC(=O)C3(N)CCCCC3)cc2)cc1	9000 nM	
> 10000 nM	3.98 nM		> 10000 nM			398 nM	1 nM	13 µL/min/1e6 cells	7 µL/min/mg	> 10000 nM	CSc1cc(-c2ccc(C[C@@H](C#N)NC(=O)[C@@H]3CCCCN3)cc2)ccc1C#N	2700 nM	
